Test results taken from ChEMBL document CHEMBL1152148, “Exploring 8-benzyl pteridine-6,7-diones as inhibitors of glutamate racemase (MurI) in gram-positive bacteria” (Bioorg Med Chem Lett, 2008).
In brackets after ≈: the same amount, converted by molar mass.

How the values were obtained:
[1] = Solubility in Tris buffer at pH 8.0 by nephelometry; format: physicochemical
Method in brief: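 Solubility was determined by nephelometry in the assay medium.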

[2] = Inhibition of Staphylococcus aureus murI assessed as effect on conversion of D-glutamate to L-glutamate at pH 8.0 by HPLC
Method in brief: (§1)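 IC50 determined against the MurI isozyme at pH 8 in Tris buffer containing polyethylene glycol, dithiothreitol and D-glutamate substrate. Conversion of D- to L-glutamate was followed by HPLC, with chiral separation of the glutamate enantiomers on a D-penicillamine column.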

Glutamate racemase = target: T1, Glutamate racemase (Enterococcus faecalis (strain ATCC 700802 / V583), UniProt Q836J0); assay: Inhibition of Enterococcus faecalis murI assessed as effect on conversion of D-glutamate to L-glutamate at pH 8.0 by HPLC; method in brief: as §1
T1 sequence (Q836J0 whole entry): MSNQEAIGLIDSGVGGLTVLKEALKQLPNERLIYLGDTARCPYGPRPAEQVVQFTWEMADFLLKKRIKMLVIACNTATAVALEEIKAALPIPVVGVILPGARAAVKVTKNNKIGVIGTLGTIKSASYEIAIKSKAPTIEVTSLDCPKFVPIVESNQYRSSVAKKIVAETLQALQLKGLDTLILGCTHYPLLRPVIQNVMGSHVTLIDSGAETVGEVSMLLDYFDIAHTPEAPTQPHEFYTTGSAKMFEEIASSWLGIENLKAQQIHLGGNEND

Staphylococcus aureus = assay: Antibacterial activity against Staphylococcus aureus by NCCLS method; format: functional
[3] = Inhibition of Enterococcus faecium murI assessed as effect on conversion of D-glutamate to L-glutamate at pH 8.0 by HPLC

solubility kinetic [1] | IC50 [2] | IC50 (Glutamate racemase) | MIC (Staphylococcus aureus) | IC50 [3] | SMILES
3.1 µM (≈ 1.32 µg/mL) | < 1.5 µM | 650 nM | > 64 µg/mL | – | CCCCSc1nc(N)c2[nH]c(=O)c(=O)n(Cc3ccc(Cl)c(Cl)c3)c2n1
25 µM (≈ 8.09 µg/mL) | – | 11000 nM | > 64 µg/mL | – | CCCCSc1nc(N)c2[nH]c(=O)c(=O)n(CCCC)c2n1
50 µM (≈ 20.9 µg/mL) | 14 µM | 1700 nM | > 64 µg/mL | – | CCCCSc1nc(N)c2[nH]c(=O)c(=O)n(Cc3cc(OC)cc(OC)c3)c2n1
32 µM (≈ 12 µg/mL) | 5.1 µM | 3500 nM | > 64 µg/mL | – | CCCCSc1nc(N)c2[nH]c(=O)c(=O)n(Cc3ccc(F)cc3)c2n1
25 µM (≈ 8.94 µg/mL) | 6.4 µM | 2400 nM | > 64 µg/mL | – | CCCCSc1nc(N)c2[nH]c(=O)c(=O)n(Cc3ccccc3)c2n1
50 µM (≈ 19.7 µg/mL) | 3.1 µM | 1500 nM | > 64 µg/mL | – | CCCCSc1nc(N)c2[nH]c(=O)c(=O)n(Cc3c(F)cccc3F)c2n1
0.8 µM (≈ 0.323 µg/mL) | – | 1100 nM | 4 µg/mL (≈ 9.91 µM) | – | CCCCSc1nc(N(C)C)c2[nH]c(=O)c(=O)n(Cc3ccc(F)cc3)c2n1

Second part, the compound before the results:

SMILES | solubility kinetic [1] | IC50 [2] | IC50 (Glutamate racemase) | MIC (Staphylococcus aureus) | IC50 [3]
Nc1nc(SCCc2ccccc2)nc2c1[nH]c(=O)c(=O)n2Cc1ccccc1 | 3 µM (≈ 1.22 µg/mL) | 11 µM | 50000 nM | – | –
CCCCSc1nc(NCCN2CCOCC2)c2[nH]c(=O)c(=O)n(Cc3ccc(F)cc3)c2n1 | 50 µM (≈ 24.4 µg/mL) | 25 µM | 2500 nM | 64 µg/mL (≈ 131 µM) | –
CCCCSc1nc(N2CCN(C)CC2)c2[nH]c(=O)c(=O)n(Cc3ccc(F)cc3)c2n1 | 25 µM (≈ 11.5 µg/mL) | 21 µM | 6100 nM | 16 µg/mL (≈ 34.9 µM) | –
Nc1nc(SC2CCCC2)nc2c1[nH]c(=O)c(=O)n2Cc1ccccc1 | 12 µM (≈ 4.43 µg/mL) | 52 µM | 1900 nM | > 64 µg/mL | –
Nc1nc(SCc2ccccc2)nc2c1[nH]c(=O)c(=O)n2Cc1ccccc1 | 3 µM (≈ 1.17 µg/mL) | 7.6 µM | 21000 nM | – | –
CCCCSc1nc(NC)c2[nH]c(=O)c(=O)n(Cc3ccc(F)cc3)c2n1 | 25 µM (≈ 9.74 µg/mL) | 3.8 µM | 900 nM | 8 µg/mL (≈ 20.5 µM) | –
CCCCSc1nc(N)c2ncn(Cc3ccc([N+](=O)[O-])cc3)c2n1 | 10 µM (≈ 3.58 µg/mL) | > 400 µM | 7000 nM | – | 18 µM
CCCCSc1nc(N2CC(O)C2)c2[nH]c(=O)c(=O)n(Cc3ccc(F)cc3)c2n1 | 1.6 µM (≈ 0.69 µg/mL) | 4 µM | 2100 nM | > 64 µg/mL | –
